Measurements gathered from unrelated publications.
Each line is one published result; the experiments were not run side by side.
Target: Serine/threonine-protein kinase ULK2 (ULK2, Homo sapiens, UniProt Q8IYT8)

The remaining binding of `CNC(=O)Nc1ccc2c(c1)[C@@]1(CC2)OC(=O)N(CC(=O)N(Cc2ccc(F)cc2)[C@@H](C)C(F)(F)F)C1=O` is reported as 100% (cell-free assay, competition with immobilised ligand; 1 µM).
With `COc1cc2c(Nc3ccc(Br)cc3F)ncnc2cc1OCC1CCN(C)CC1` the remaining signal was 108% (cell-free assay; 0.5 µM).
`Nc1ncnc2occ(-c3ccc(NC(=O)Nc4cc(C(F)(F)F)ccc4F)cc3)c12` has a remaining signal of 8.8% (cell-free assay, inhibitor; 20 µM).
`C[C@@H](c1cccc(C#N)c1)n1cc(Cl)cc(C(N)=O)c1=N` has a remaining binding of 89% (cell-free assay, competition with immobilised ligand; 1 µM).
For `CN1CC(Oc2cnc(C#N)cc2-c2ccn3nc(NC(=O)C4CC4)cc3c2)C1`, the inhibition was 8% (enzyme activity, inhibitor; 1 µM).
For `O=C(NCc1ncc(C(F)(F)F)cc1Cl)c1ccc2c(c1)C1(CCS(=O)(=O)CC1)[C@H](C1CC1)N2S(=O)(=O)c1ccc(F)cc1`, the remaining binding was 58% (cell-free assay, competition with immobilised ligand; 1 µM).
`Cc1ccc(C(=O)NCc2ccsc2)cc1C#Cc1cn(C(C)C)c2ncnc(N)c12` gave an activity vs control of 92% (enzyme activity, inhibitor; 1 µM).
The remaining activity of `CCCOc1ccc(OC)c(F)c1C(=O)c1ccc(C(=O)N[C@@H]2CNC[C@H]2NC(=O)c2ccc3[nH]ncc3c2)cc1` is reported as 101% (enzyme activity, inhibitor; 10 µM).
For `N#CCCc1ccc2c(c1)-c1[nH]c3ccc([N+](=O)[O-])cc3c1CC(=O)N2`, the remaining signal was 73.1% (cell-free assay; 0.5 µM).
`FC(F)(F)Oc1cccc(-c2cnc3ccc(-c4ccncc4)nn23)c1` has an activity vs control of 95% (enzyme activity, inhibitor, radiometric; 5 µM).
The remaining binding of `Cc1nc(C2CCN(C(=O)c3ccc(OC(F)(F)F)cc3N)CC2)c2ncc(N3CCN(C)CC3)cc2n1` is reported as 100% (cell-free assay, competition with immobilised ligand; 1 µM).
The inhibition of `CCN1CCN(Cc2ccc(NC(=O)c3ccc(C)c(Oc4ccnc5[nH]ccc45)c3)cc2C(F)(F)F)CC1` is reported as -13.4% (target engagement in cells, inhibitor, chemoproteomics; Huh-7; 10 µM).
For `C=CC(=O)Nc1cc(Nc2nccc(Nc3cc(Cl)c(F)cc3C(C)(C)O)n2)c(OC)cc1N1CC[C@@H](N(C)C)C1`, the inhibition was -2% (enzyme activity, inhibitor; 1 µM).
With `Nc1c(C(=O)NCc2ccc(C(=O)NCCCC3CCCCC3)cc2)cnn1-c1ccccc1` the remaining binding was 100% (cell-free assay, competition with immobilised ligand; 0.1 µM).
For `CCCS(=O)(=O)Nc1ccc(F)c(C(=O)c2c[nH]c3ncc(-c4ccc(Cl)cc4)cc23)c1F`, the inhibition was less than 10% (enzyme activity, inhibitor; 1 µM).
`CC(=O)N1CCC(c2ccc(C(=O)NC3=NCCN3)cc2C(F)(F)F)CC1` has a remaining binding of 82% (cell-free assay, competition with immobilised ligand; 1 µM).
`Cc1ccc(C(=O)Nc2ccc(CN3CCN(C)CC3)c(C(F)(F)F)c2)cc1C#Cc1cnc2cccnn12` gave a remaining activity of 94% (enzyme activity, inhibitor; 23.5 nM).
`Cc1cc(NC(=O)c2cccc3cc(-c4cccc5[nH]nc(N)c45)ccc23)ccc1F` has an activity vs control of 105% (enzyme activity, inhibitor; 0.1 µM).
The remaining activity of `O=C(Nc1cnn(-c2csc(C(=O)NC3COC3)c2)c1)Nc1c(F)cccc1Cl` is reported as 105% (enzyme activity, inhibitor; 5 µM).
The inhibition of `CS(=O)(=O)Nc1cccc(-c2csc(NC(=O)CSc3nc4nccnc4c(=O)n3CCc3ccccc3)n2)c1` is reported as -2% (enzyme activity, inhibitor; 10 µM).
`CNC(=O)c1cc(Oc2ccc(NC(=O)Nc3ccc(Cl)c(C(F)(F)F)c3)cc2)ccn1` gave a remaining signal of 106% (cell-free assay; 0.5 µM).
With `Cc1sc(C(=O)NC2COC2)cc1-n1cc(NC(=O)Nc2c(F)cccc2Cl)cn1` the remaining activity was 74.9% (enzyme activity, inhibitor; 10 µM).
